As usually defined, the EC50 is the concentration needed to bring the measured effect to its halfway point. Usually IC50 stands for the concentration needed to halve the response being measured. A high value points to weaker potency.

The source made the active and inactive calls. The rule behind the calls is not given here. A value given as a limit tells only on which side of the number the result lay.

Four compounds from ChEMBL document CHEMBL1799976, “Neurosteroid analogues. 15. A comparative study of the anesthetic and GABAergic actions of alphaxalone, Δ16-alphaxalone and their corresponding 17-carbonitrile analogues” (Bioorg Med Chem Lett, 2010) can be followed below.

Assay [1] deals with Oocyte. As to the kind of experiment: Modulation of rat GABA-A alpha1beta2gamma2L receptor expressed in Xenopus oocytes assessed as increase of chloride current at 10 uM by two electrode voltage-clamp method relative to GABA. The class given is cell-based. In outline: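 Direct gating test on oocytes expressing rat α1β2γ2L GABA-A receptors. Compound was applied alone at 10 μM with no GABA. The current is expressed as compound-only current divided by the current to 2 μM GABA, from at least four oocytes (SEM).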

In assay [2] the test system is Xenopus laevis. As to the kind of experiment: Anesthetic effect on prelimb-bud stage of Xenopus laevis tadpole assessed as loss of swimming reflex at 10 uM. The class given is functional, organism-based. In outline: (§1)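 Swimming-reflex scoring in tadpoles at single bath concentrations of 3 μM and 10 μM. Results are reported as whether the tadpoles kept or lost the reflex at each concentration.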

In assay [3] the test system is Oocyte. As to the kind of experiment: Modulation of rat GABA-A alpha1beta2gamma2L receptor expressed in Xenopus oocytes assessed as increase of GABA-induced chloride current at 0.1 uM by two electrode voltage-clamp method relative to control. The format is cell-based. In outline:
(§2)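 Two-electrode recording of GABA currents in Xenopus oocytes expressing rat α1β2γ2L GABA-A receptors. The control current was evoked with 2 μM GABA, then compound was co-applied at 0.1, 1 or 10 μM. Each value is the current with compound divided by the current without it, from at least four oocytes (SEM, N ≥ 4).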
In general terms: Two-electrode voltage clamp holds a large cell at a set potential and records current.

Assay [4] concerns Oocyte. Nature of the assay: Modulation of rat GABA-A alpha1beta2gamma2L receptor expressed in Xenopus oocytes assessed as increase of GABA-induced chloride current by two electrode voltage-clamp method relative to control. The class given is cell-based. In outline: as §2
Assay [5] deals with Oocyte. As to the kind of experiment: Modulation of rat GABA-A alpha1beta2gamma2L receptor expressed in Xenopus oocytes assessed as increase of GABA-induced chloride current at 1 uM by two electrode voltage-clamp method relative to control. The format is cell-based. In outline: as §2
Assay [6] concerns Oocyte. As to the kind of experiment: Modulation of rat GABA-A alpha1beta2gamma2L receptor expressed in Xenopus oocytes assessed as increase of GABA-induced chloride current at 10 uM by two electrode voltage-clamp method relative to control. The class given is cell-based. In outline:
as §2

The test system of assay [7] is Xenopus laevis. Nature of the assay: Anesthetic effect on prelimb-bud stage of Xenopus laevis tadpole assessed as loss of swimming reflex. The class given is functional, organism-based. In outline:
(§3)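 Behavioural reflex end points in tadpoles, with 10 animals at each of five or more concentrations. The highest concentration tested was 10 μM, and "none" means no reflex was lost at that level. EC50 was taken for each reflex, with error given as standard error of the mean.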

Assay [8] deals with Xenopus laevis. As to the kind of experiment: Anesthetic effect on prelimb-bud stage of Xenopus laevis tadpole assessed as loss of swimming reflex at 3 uM. The class given is functional, organism-based. In outline: as §1
Assay [9] deals with Xenopus laevis. As to the kind of experiment: Anesthetic effect on prelimb-bud stage of Xenopus laevis tadpole assessed as loss of righting reflex. The format is functional, organism-based. In outline:
as §3

A short description of assay [10]: Displacement of [35S]TBPS from GABA-A receptor picrotoxin binding site in rat brain cortical membranes after 2 hrs by scintillation counting. The format is cell membranes, Membrane. (Loss of bound radioactivity is the signal in a displacement assay; it reports binding, not function.)

Take `CC(=O)[C@H]1CC[C@H]2[C@@H]3CC[C@H]4C[C@H](O)CC[C@]4(C)[C@H]3C(=O)C[C@]12C` [ALFAXALONE]: the fold change (FC) turned out to be 0.11 in the assay on Oocyte [1], 2.91 in the assay on Oocyte [3], 4.7 in the assay on Oocyte [5] and 19.6 in the assay with Oocyte [6]. Moreover, the result in the assay with Xenopus laevis [2] was Active. In the assay on Oocyte [4], the Activity result is “Dose-dependent effect”. For the same compound, the concentration for a half-maximal effect (EC50) with Xenopus laevis [7] amounted to 5480 nM; with Xenopus laevis [9] it was 1120 nM. The result with Xenopus laevis [8] was inactive.
Compound `C[C@]12CC[C@@H](O)C[C@@H]1CC[C@H]1[C@@H]3CC[C@H](C#N)[C@@]3(C)CC(=O)[C@@H]12` returned an IC50 in assay [10] of 190 nM. Further, the fold change (FC) with Oocyte [1] was determined as 0.14; in the assay on Oocyte [3] it was 1.12; with Oocyte [5], 4.59; in the assay on Oocyte [6], 21.1. Also, in the assay with Xenopus laevis [2], the result was Active. Besides, the figures for the EC50 in the assay with Xenopus laevis [7] and with Xenopus laevis [9] were 5480 nM and 720 nM, respectively. In addition, the outcome in the assay with Xenopus laevis [8] was inactive.
As to `C[C@]12CC[C@@H](O)C[C@@H]1CC[C@@H]1[C@@H]2C(=O)C[C@]2(C)C(C#N)=CC[C@@H]12`, the IC50 in [10] was found to be 361 nM. For the same compound, the fold change (FC) stood at 0.21 in the assay on Oocyte [1], 1.49 with Oocyte [3], 4.07 with Oocyte [5] and 23.8 in the assay on Oocyte [6]. In addition, the result in the assay on Xenopus laevis [2] was Active. The EC50 stood at 5480 nM in the assay with Xenopus laevis [7] and 1040 nM in the assay on Xenopus laevis [9]. In the assay with Xenopus laevis [8], the result was inactive.
In [10], `CC(=O)C1=CC[C@H]2[C@@H]3CC[C@H]4C[C@H](O)CC[C@]4(C)[C@H]3C(=O)C[C@]12C` returned an IC50 of 2220 nM. In addition, the fold change (FC) was 0.08 with Oocyte [1], 0.94 with Oocyte [3], 0.97 in the assay with Oocyte [5] and 1.87 in the assay on Oocyte [6]. Also, in the assay on Xenopus laevis [2], the result was inactive. Further, the EC50 in the assay on Xenopus laevis [9] is greater than 10000 nM.
